The subject of one assay is HL-60. As to the kind of experiment: Inhibitory activity against human acute promyelocytic leukemia cells(HL-60) cell growth on 72 hr of exposure of the compound. The format is functional. The note with it: HL-60, 72 h, read-out: ID50 (the source's name).
The next assay concerns L1210. The assay is described as follows: Inhibitory activity against murine L1210 leukemic cell growth. The class given is functional. The note with it: Mus musculus, read-out: ID50 (the source's name).
Assay [1] deals with Nucleic Acid. As to the kind of experiment: Ratio for human acute promyelocytic leukemia cells(HL-60) cell growth inhibition and [3H]TdR incorporation into DNA in HL-60 cells. The class given is functional, cell-based.
Assay [2] deals with Nucleic Acid. The assay is described as follows: Inhibitory activity against [3H]TdR incorporation into DNA in HL-60 cells during the initial 30-min period. The note with it: Homo sapiens. The class given is functional, cell-based. A digest of the protocol:
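HL-60 cells (2.5 × 10^6/mL) preincubated 15 min with compound at four to six concentrations in 0.2% DMSO, then pulsed with [3H-methyl]TdR (1 μCi, 0.15 nmol/mL) for 30 min; radioactivity in isolated DNA fraction counted; compound-free DMSO control as reference.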

pIC50: −log10 of the molar value.

`COc1cc(O)c2c(c1)C(=O)c1cc(CNCCO)cc(O)c1C2=O`: the pIC50 with HL-60 is 5.80; with L1210, 6.30. The Ratio with Nucleic Acid [1] stood at 7.5. This compound gave an ID50 in the assay with Nucleic Acid [2] of 12 µM.

Turning to `COc1cccc2c1C(=O)c1c(OC)cc(CNCCCl)cc1C2=O`, the pIC50 with HL-60 is 4.07; with L1210, 4.59. In the assay with Nucleic Acid [1], the Ratio stood at 0.22. This compound also registered an ID50 in the assay on Nucleic Acid [2] of 19 µM.

For `O=C1c2cccc(O)c2C(=O)c2c(O)cc(CN3CCCC3)cc21`, the pIC50 in the assay on HL-60 is 5.68; in the assay on L1210 it was 5.80. For the same compound, the Ratio in the assay on Nucleic Acid [1] was 4.8. The same compound registered an ID50 with Nucleic Acid [2] of 10 µM.

On to `COc1cc(OC)c2c(c1)C(=O)c1cc(C)cc(OC)c1C2=O`, for which the pIC50 in the assay on HL-60 was 4.31; with L1210 it was 4.00. In the assay on Nucleic Acid [1], the Ratio was 0.43. The ID50 in the assay on Nucleic Acid [2] turned out to be 21 µM.

For `CN(C)Cc1cc(O)c2c(c1)C(=O)c1cccc(O)c1C2=O`, the pIC50 in the assay with HL-60 is 5.57; with L1210, 5.66. Further, in the assay on Nucleic Acid [1], the Ratio was 3.3. Also, in the assay on Nucleic Acid [2], the ID50 turned out to be 9.3 µM.

`O=C1c2cccc(O)c2C(=O)c2c(O)cc(C(Br)Br)cc21`: the figures for the pIC50 in the assay with HL-60 and in the assay on L1210 were 5.60 and 6.36, respectively. The Ratio with Nucleic Acid [1] is 15.6. Besides, the ID50 with Nucleic Acid [2] was determined as 39 µM.

Regarding `COc1cc(CBr)cc2c1C(=O)c1c(O)cccc1C2=O`, the values for the pIC50 in the assay on HL-60 and in the assay on L1210 were 5.15 and 5.06, respectively. The Ratio with Nucleic Acid [1] stood at 1.7. Further, the ID50 with Nucleic Acid [2] amounted to 12 µM.

Take `COc1cccc2c1C(=O)c1c(OC)cc(CNCCO)cc1C2=O`: the results for the pIC50 in the assay with HL-60 and with L1210 were 4.26 and 3.85, respectively. For the same compound, in the assay on Nucleic Acid [1], the Ratio turned out to be 0.84. The same compound showed an ID50 in the assay with Nucleic Acid [2] of 46 µM.

As for `COc1cc(OC)c2c(c1)C(=O)c1cc(CNCCO)cc(OC)c1C2=O`, the pIC50 in the assay with HL-60 is 3.96; with L1210, 4.77. Besides, the Ratio in the assay on Nucleic Acid [1] stood at 0.24. In the assay with Nucleic Acid [2], this compound displayed an ID50 of 26 µM.

Turning to `COc1cc(O)c2c(c1)C(=O)c1cc(CNCCCl)cc(O)c1C2=O`, the pIC50 in the assay with HL-60 is 5.04; with L1210, 4.74. Further, the Ratio with Nucleic Acid [1] is 23.9. The compound also had an ID50 in the assay with Nucleic Acid [2] of 220 µM.

Values taken from ChEMBL document CHEMBL1124531, “Intercalating agents with covalent bond forming capability. A novel type of potential anticancer agents. 2. Derivatives of chrysophanol and emodin” (1989).
